In ChEMBL document CHEMBL4680071, “Structure guided generation of thieno[3,2-d]pyrimidin-4-amine Mycobacterium tuberculosis bd oxidase inhibitors” (RSC Med Chem, 2021) one finds IC50 data, which are given here for three compounds.

Assay [1] can be described thus: Inhibition of […] tuberculosis Erdman assessed as replicating ATP by measuring ATP depletion incubated for 15 hrs in presence of Q203 by BacTiter-Glo luminescence assay. Details: species or system Mycobacterium tuberculosis str. Erdman. The procedure, abridged: (§1)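 Cultures grown in Middlebrook 7H9 with 0.05% Tween 80, 0.5% glycerol, BSA fraction V, D-glucose and NaCl. Cells pelleted, resuspended in glycerol-free medium at about 10^7 CFU/mL, added to compound dilutions. Plates incubated 15 h at 37°C. BacTiter-Glo reagent added, luminescence read after 12 min to give ATP level. IC50 from curve fitting.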

Assay [2] is described as follows: Inhibition of cytochrome-bd oxidase in Mycobacterium tuberculosis H37Rv assessed as replicating ATP by measuring ATP depletion incubated for 15 hrs in absence of Q203 by BacTiter-Glo luminescence assay. The gist of the method: as §1
Assay [3] is described as follows: Inhibition of cytochrome-bd oxidase in Mycobacterium tuberculosis clinical isolate N0145 assessed as replicating ATP by measuring ATP depletion incubated for 15 hrs in absence of Q203 by BacTiter-Glo luminescence assay. The gist of the method:
as §1

For the compound `CCc1nc(NCCCc2ccccc2)c2cc(C)sc2n1`, the IC50 in assay [1] was 0.083 µM.

Turning to `CCCCNc1nc(CC)nc2sc(C)cc12`, in assay [1], the IC50 is 3.2 µM. `COc1nc2ccc(Br)cc2cc1[C@@H](c1ccccc1)[C@@](O)(CCN(C)C)c1cccc2ccccc12` [BEDAQUILINE]: the IC50 came to 40 µM in assay [2] and 10 µM in assay [3].
